ChEMBL document CHEMBL4513216, “Probing the Open Global Health Chemical Diversity Library for Multistage-Active Starting Points for Next-Generation Antimalarials” (ACS Infect Dis, 2020)

Test: Toxicity liver stage against HepG2, at 10uM
Assay type: cell-based
Parameters: test concentration 10 uM, cell line HepG2-A16-CD81EGFP
Conditions: human, HepG2-A16-CD81EGFP cells; read-out: INHIBITION
Summary of the method: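 Uninfected HepG2-A16-CD81EGFP cells, 3 × 10^3 per well, 1536-well, plated on prespotted compound at 10 μM final, parasite-free screening media added to match infected plates; puromycin 10 μM positive, DMSO 0.5% negative; run in parallel with 48 h PbLuc assay at 37 °C, 5% CO2; viability by CellTiter-Glo luminescence, normalized to controls.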

Structure (SMILES)	cytotoxicity at 10 µM
Cn1c(CN2CCOC[C@H]2c2nc(C(C)(C)C)co2)nc2ccccc21	4.78%
CS(=O)(=O)NC[C@H]1Cn2c(-c3ccc(F)cc3)cnc2CO1	-7.47%
CCN1C(=O)C(C#N)=C(C)/C(=C/C2=Cc3ccccc3OC2)C1=O	-40.9%
COc1cc(OC)cc(C(=O)Nc2ncnc3c2CCC3)c1	-179%
CCN1CC[C@]2(CN(C(=O)[C@H]3CCCO3)C[C@H]2c2ccccc2)C1=O	5.98%
CCCN(CCC)c1ncc(S(=O)(=O)c2ccccc2)c(N)n1	-2.26%
Cc1cc(C(=O)N(C)Cc2cccs2)nc(N2CCCCC2)n1	17.5%
c1ccc(N2CCN(Cc3cnc(C4CCCCO4)nc3)CC2)nc1 (stereo unspecified)	-3%
CCc1cc(C(F)(F)F)c2c(C3CCN(C(=O)COC)CC3)noc2n1	14%
O=C(Cc1ccccn1)N1CCc2c(O)nc(-c3cnccn3)nc2C1	-27%
Cn1nc(C2CCCNC2)c2c(C(=O)NC3CC3)cc(C3CC3)nc21 (stereo unspecified)	14.5%
Cc1ccc(CN2CCCC23Cc2ccccc2CNC3=O)cc1 (stereo unspecified)	8.82%
Cc1ccc(-c2nc(CC(=O)N3CCCC(NC(=O)C(C)C)C3)cs2)o1 (stereo unspecified)	-50.5%
OCC(CO)Nc1nc(C(F)F)nc2ccccc12	6.96%
CCc1noc(CN2CCN(C(=O)Cc3ccc(F)cc3)CC2)n1	10.4%
O=C(CCC1CCCO1)NCCN1CCCCC1 (stereo unspecified)	-3.79%
CN(c1ncc(S(N)(=O)=O)s1)C1CCC1	4.13%
COCCNc1ccccc1CNC(=O)NCc1cnc(C)s1	10.6%
O=C(c1ccc2nccn2c1)N1CCCC1c1noc(C2CC2)n1 (stereo unspecified)	-4.68%
CN(C)c1cc(CNCc2cccc3c2OCCO3)ccn1	3.57%
COCCNC(=O)CN(C)Cc1ccc(F)cc1Cl	-1.02%

Structure (SMILES)	cytotoxicity at 10 µM
Cc1cc(CNC(=O)NCc2ccccc2N2CCOCC2)no1	1.15%
CNC(=O)CS(=O)(=O)Cc1ccc(OC)c(F)c1	-6.7%
CN(Cc1ccccc1)CC(C)(C)NC(=O)c1ccc(C(N)=O)cn1	-0.616%
O=S1(=O)CCC(CNS(=O)(=O)N2CCc3ccccc3C2)C1 (stereo unspecified)	-10.7%
COc1ccc(CN2CCC(C(N)=O)CC2)cc1SC(F)(F)F	-20.3%
CN(Cc1ccc([S+](C)[O-])cc1)c1cncc(Cl)n1 (stereo unspecified)	-10.6%
N#CC1(NC(=O)c2ccc(F)c(Br)c2)CCSC1 (stereo unspecified)	-7.08%
CC(C)c1noc(CCC(=O)N2CCSCC2)n1	-2.99%
COc1cc(C)c(NC(=O)NCCn2cccc2)cc1OC	0.414%
CCC(CC)c1nnc(NC(=O)N2CCCC(NC(C)=O)C2)s1 (stereo unspecified)	5.9%
Cn1cc(C(=O)N2CCOc3ccccc32)ccc1=O	13%
CCN(C(=O)COC)C(c1cccnc1)c1ccc2c(c1)CCO2 (stereo unspecified)	-12.4%
CN1CC[C@]2(CN(CC3CC3)C[C@H]2c2ccccc2)C1=O	3.15%
COCC1c2nnn(C)c2CCN1C(=O)CCc1cccc(OC)c1 (stereo unspecified)	-90.4%
CCN1C[C@H]2CCN(C(=O)Cc3cccc(OC)c3)CC[C@H]2S1(=O)=O	9.86%
COc1cc(F)ccc1CC(=O)N1CC[C@H]2C(=O)NCCO[C@H]2C1	-108%
COCc1cnc2n1CCN(C(=O)c1oc3ccccc3c1C)C2C (stereo unspecified)	-104%
CCOCc1cnc2n1CCN(C(=O)c1cccc3c1OCCO3)C2C (stereo unspecified)	-98.2%
Cc1cnc(C(=O)N2CCN3C[C@H](OCc4cccnc4)C[C@H]3C2)cn1	-59.7%
O=C(C1CCOC1)N1CCC2(CCN(Cc3nccs3)CC2)CC1 (stereo unspecified)	-73.3%
O=C(c1ccoc1)N1CC[C@@H]2O[C@@H](COCc3ccncc3)CC[C@@H]21	-80.4%

Structure (SMILES)	cytotoxicity at 10 µM
c1cc(CN2CCOCC3(CCN(C4CCOCC4)C3)C2)ccn1 (stereo unspecified)	0.866%
O=C1NC2(CCNCC2)CC1c1cccnc1 (stereo unspecified)	1.77%
Cc1nc2sccn2c1C(=O)N1CCc2c(nc(N(C)C)[nH]c2=O)C1	5.06%
CC(C)N(C)C(=O)C1CCC(=O)N(CCc2cccc(F)c2)C1 (stereo unspecified)	-4.57%
CCc1nc2c(c(N3CCOCC3)n1)CCN(C(=O)c1ccon1)CC2	10.6%
CC(C)N(C(=O)N1CCn2cncc2C1)C(C)C	-12.3%
CS(=O)(=O)N1CC[C@]2(O)CCN(c3cc(C#N)ccn3)C[C@@H]2C1	6.36%
CCCC(C)NC1CCN(c2ccc(-n3ccnc3C)cc2)CC1 (stereo unspecified)	-3.67%
C=C(C)COc1cccc(C(=O)NC(C)c2nnn[nH]2)c1 (stereo unspecified)	-8.32%
COc1ccc(Cc2noc(-c3ccc(NC(C)CO)nc3)n2)cc1 (stereo unspecified)	-3.06%
O=C(CCN1CCCC1)N1CC[C@@H](c2ccc3ccccc3c2)[C@H](O)C1	2.97%
O=C(O)C1(Cc2ccc(Cl)cc2)CCN(c2ncccc2F)CC1	-1.29%
Cc1nn(C)cc1-c1ccnc(N(C)Cc2ccoc2)n1	23.8%
O=C(O)C(c1ccc(Cl)c(F)c1)N1CCN(Cc2ccccn2)CC1 (stereo unspecified)	8.09%
COc1ccc(C(C)C)cc1C1CC(=O)NCc2nc(N(C)C)sc21 (stereo unspecified)	-1.22%
O=C(Nc1ccccc1Cl)N1CCN(CC2CC2)[C@@H]2CS(=O)(=O)C[C@@H]21	2.72%
CN(C)CC1(O)CCCN(C(=O)Cc2ccc(Cl)c(Cl)c2)C1 (stereo unspecified)	0.355%
Cn1ncc(NC(=O)Cn2ccc(-c3ccc(F)cc3)n2)n1	1.05%
CC(C)[C@H]1COC(=O)N1CC(=O)N1CCCN(C(=O)c2ccoc2)CC1	3.38%
O=c1[nH]c(NC2CCCC2)nc2nccc(-c3cccs3)c12	-18.1%
CCn1cncc1CNc1ccc(-c2nc(CC(C)C)no2)cn1	-9.07%

Structure (SMILES)	cytotoxicity at 10 µM
Cc1cc(N2CCN(Cc3ccc(-c4cc[nH]n4)o3)CC2)cc(C)n1	2.17%
CN1CCCN(C(=O)NCc2cccnc2-n2cccn2)CC1	-17.9%
COc1ccc(CNc2cnn(C)c(=O)c2Cl)cc1	-3.45%
c1cnnc(N2CCCC2CNc2ncnc3ccsc23)c1 (stereo unspecified)	-8.87%
COc1cccc(COCC(O)CN2CC(n3cccn3)C2)c1 (stereo unspecified)	-8.52%
CS(=O)(=O)NCCCN1CCCCC1c1cc2ccccc2[nH]1 (stereo unspecified)	-10.6%
Cc1ccoc1C(=O)NC1CCN(Cc2cccc3c2OCCO3)CC1	1.18%
CCCc1nnsc1C(=O)N1CCN(CC(C)O)CC1 (stereo unspecified)	-5.3%
CCOC(=O)N1CCN(c2nc(NC3CC3)c3ccccc3n2)CC1	-0.529%
COCC(=O)N(C)Cc1nc(N2CCCC2)ncc1-c1ccncc1	12.3%
CN(C)C(=O)NCc1ncn2c1CN(Cc1cccs1)CCC2	8.07%
Cc1cnc(N2CCOC3(CCCN(C)C3)C2)nc1 (stereo unspecified)	8.25%
Fc1cccc(-c2nnn3c2COC(CNCc2ccsc2)C3)c1 (stereo unspecified)	-1.52%
CCn1cc2c(n1)CN(Cc1sccc1C)CC2COCC1CC1 (stereo unspecified)	-57.3%
CC[C@@H]1N(Cc2ccsc2)CCC[C@]12CCC(=O)N2CCOC	7.36%
COCCN1CCC(c2nc3ccc(N4CCCC4)cn3n2)CC1	11.8%
Cn1cc(N2C(=O)CC[C@@H]3[C@H]2CCN3C(=O)c2cscn2)cn1	-81.5%
Cc1cccc(CNC2CC3(CCN(CCO)CC3)c3ccccc32)n1 (stereo unspecified)	-110%
